# Source: PubChem BioAssay
# Only some compounds are listed: those with a hit (about 12% of all), similar ones and a draw of the others.
# Lmaj promast: Leishmania major promastigote growth inhibition, primary screen; Leishmania major promastigotes, resazurin fluorescence viability; inhibition, % at 10 µM; 200,000 tested, 9% active; AID 1063, 2008; in the data active = inhibition above about 50%;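 note: promastigotes grown with compound for 44 hours at 28 °C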
# bCat nuc transl: modulators of beta-catenin nuclear translocation, primary screen, imaging, HeLa cells, immunofluorescence, high-content; 190,000 tested, 0.3% active; AID 1665, 2009; nuclear translocation activity, % at 5 µM;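 active = nuclear translocation activity above 50% at 5 µM, with a well cell count of 50 or more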;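 note: per-cell ratio of nuclear to cytoplasmic median beta-catenin stain intensity; plate controls were DMSO negative control for no effect and GSK-3 inhibitor IX positive control for full effect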
#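 Technique: fluorescence imaging of beta-catenin antibody stain plus DAPI / Material: human HeLa cell line / Incubation: compound treatment 24 h, 37°C, 5% CO2 / Read-out basis: % activation of per-cell nuclear versus cytoplasmic median beta-catenin signal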
# Dynein transport: inhibitors of GR-EGFP nuclear translocation, primary screen, dynein cargo transport inhibitor project, imaging, high-content, 3617.4 mouse cells; 220,000 tested, 0.47% active; z-score, hits read low; test concentration mostly 20 µM; stimulated with dexamethasone, 1 µM; active compounds read low; AID 1381, 2008;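 active = plate z-score of nuclear minus cytoplasmic receptor signal below a set negative limit, without overly bright fluorescence or cell loss, cut at about -3.5 in these data, passing the limit was not always enough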;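 note: z-score of nuclear minus cytoplasmic ring GR-EGFP intensity difference per well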
#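 Also added – dexamethasone, 1.0 µM final · Buffer or medium – tet-free, stripped-serum medium · Schedule – induction 48 h, compound 1 h, agonist 30 min · Detection – formaldehyde fixation, Hoechst nuclear stain, 10x automated fluorescence imaging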
# MT stabilize HCS: microtubule stabilizers in HeLa cells, primary screen, imaging, high-content imaging | HeLa tubulin immunostaining HCS, 24 h; share of cells brighter than vehicle mean+2SD | % tubulin-high responders, % at 10 µM | 200,000 tested, 0.83% active;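 active = plate Z-score above 3 for both tubulin-high and condensed-nucleus cell shares, with cell loss under 80%, at 10 µM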;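 note: anti alpha tubulin signal scored within the nucleus-defined area of each cell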
# CHOP inhibitor: inhibitors of CHOP promoter induction, primary screen, cell-based, unfolded protein response, luciferase reporter; inhibition, % at 10 µM; 220,000 tested, 3.8% active; CHO-K1 CHOP-promoter luciferase, tunicamycin-induced, 15-18 h; AID 2732, 2010;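 active = compounds that reduced the stress-induced luciferase reporter signal by more than about 70% of percent inhibition, limit read from the data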;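 note: 0% = tunicamycin plus vehicle and 100% = wells without tunicamycin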
# Autophagy HCS: autophagy modulators in MEF cells, primary screen, imaging, high-content, MEF GFP-LC3 | 190,000 tested, 0.98% active | calls only at 10 µM (by protocol) | MEF GFP-LC3 puncta imaging; test concentration mostly 10 µM;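 active = percentage of spot-positive cells more than 3 SD above its plate mean, without a fluorescence outlier flag or 80% toxicity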;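 note: spot-positive cell cutoff set from DMSO-treated cells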
# * = called active by the depositor; i = inactive; . = no result shown; + = active, no number.
SMILES,Lmaj promast,bCat nuc transl,Dynein transport,MT stabilize HCS,CHOP inhibitor,Autophagy HCS
Cn1nc(C(F)(F)F)c(-c2ccc(Br)cc2)c1NC(=O)c1nccnc1C(=O)O,.,1,-0.19,.,3,.
C=CCN(C(=O)C1=NN(C2CCS(=O)(=O)C2)C(=O)CC1)c1nc(-c2ccc([N+](=O)[O-])cc2)cs1 (centres undefined),6,-1,2,2,9,+
COC(=O)c1ccc2c(c1)N(Cc1ccccc1F)C(=O)c1ccccc1S2=O (centres undefined),100*,-2,-0.27,4,26,i
O=C(N/N=C1/C(=O)c2cccc3cccc1c23)c1ccc(Cl)cc1,57*,-4,0.13,2,72*,i
Cc1ccccc1CN(C)CC(=O)Nc1cccc(S(=O)(=O)N(C)c2ccccc2)c1,71*,-1,-0.16,3,32,i
O=C(Nc1ccc(Cl)cn1)c1ccccc1F,-4,3,-1,17,7,i
Cc1cc(/C=N/Nc2nc(N)ncc2[N+](=O)[O-])c(C)n1-c1ccccc1F,.,0,-0.82,.,80*,.
Cc1ccc(NC(=O)COC(=O)CCc2nc3ccccc3c(=O)[nH]2)cc1Cl,-1,2,0.94,2,-1,i
N#Cc1ccccc1Cn1c(=O)n(CCCC(=O)NCc2ccc3c(c2)OCO3)c(=O)c2ccccc21,10,2,2.2,3,1,i
Cn1c(-c2cccc3ccccc23)n[nH]c1=S,-7,3,-0.8,2,6,i
CCN(CC)C(=O)C(=O)Nc1ccc(OC)c(Cl)c1,-7,-3,-0.15,3,-8,i
Cc1ccnc(NC(=S)NC(=O)/C=C/c2ccco2)c1,-6,-2,-0.34,21*,-40,i
CCCN1CCN(C(=O)Cn2cnc3ccc(S(=O)(=O)N4CCC(C)CC4)cc3c2=O)CC1,93*,2,0.56,1,6,i
COc1ccc(S(=O)(=O)Nc2ccccc2OC)cc1NC(=O)CC1CC2CCC1C2 (centres undefined),100*,-3,0.61,3,45,i
O=C(CCC1CCCC1)N1CCN(C(=O)c2cccnc2)CC1,-3,1,0.13,5,-4,i
CCOc1ccccc1NC(=O)c1cccc(S(=O)(=O)N(Cc2ccccc2)c2ccccc2OC)c1,86*,-2,-0.083,3,0,i
O=C(COc1ccc(C(=O)c2ccccc2)cc1)NCC(=O)Nc1ccccc1Br,62*,-2,-0.47,15,9,i
CCn1cc(S(=O)(=O)N2CCN(Cc3cccc(Cl)c3)CC2)cn1,1,-1,1.9,6,-10,i
O=C1/C(=C/c2ccncc2)CCc2ccccc21,.,1,-3.3,.,8,.
CCC(=O)c1ccc(OCC(O)CNC(C)c2ccccc2)cc1 (centres undefined),6,0,2.1,8,-4,i
c1ccc(-c2ccccc2OCCCN2CCCC2)cc1,48,1,0.45,1,22,i
CN(c1ccc(F)cc1)S(=O)(=O)c1ccc(Cl)c(C(=O)OCC(=O)NCc2ccco2)c1,-3,0,1.7,3,-5,i
O=C(N/N=C/c1c[nH]c2ccccc12)c1cc(-c2ccccc2)n[nH]1,79*,-1,-0.1,5,14,i
COc1cccc(NC(=O)CN2CCC(C)CC2)c1,-3,.,0.22,2,54,i
Cc1nc2c(c3c1[nH]c1ccccc13)C(=O)CC(C)(C)C2,64*,1,0.49,4,20,i
CC1=C/C(=N\OC(=O)/C=C/c2ccccc2)C(C)=CC1=O,100*,0,-0.46,2,3,i
CC(NC(=O)Cn1c(=O)oc2cc(S(=O)(=O)N3CCCC3)ccc21)c1ccccc1 (centres undefined),100*,2,0.4,5,2,i
